Results: ChEMBL document CHEMBL1158102, “Biologically active triterpenoid saponins from Acanthopanax senticosus” (J Nat Prod, 2006)
Calls of active or inactive are those of the source. No cut-off for these calls is given here.

target: T1, Pancreatic triacylglycerol lipase (Homo sapiens) (UniProt P16233); test: Inhibition of pancreatic lipase assessed as umoles of oleic acic released per millimiter of triolein per hour at 1 mg/mL
T1 sequence (whole entry): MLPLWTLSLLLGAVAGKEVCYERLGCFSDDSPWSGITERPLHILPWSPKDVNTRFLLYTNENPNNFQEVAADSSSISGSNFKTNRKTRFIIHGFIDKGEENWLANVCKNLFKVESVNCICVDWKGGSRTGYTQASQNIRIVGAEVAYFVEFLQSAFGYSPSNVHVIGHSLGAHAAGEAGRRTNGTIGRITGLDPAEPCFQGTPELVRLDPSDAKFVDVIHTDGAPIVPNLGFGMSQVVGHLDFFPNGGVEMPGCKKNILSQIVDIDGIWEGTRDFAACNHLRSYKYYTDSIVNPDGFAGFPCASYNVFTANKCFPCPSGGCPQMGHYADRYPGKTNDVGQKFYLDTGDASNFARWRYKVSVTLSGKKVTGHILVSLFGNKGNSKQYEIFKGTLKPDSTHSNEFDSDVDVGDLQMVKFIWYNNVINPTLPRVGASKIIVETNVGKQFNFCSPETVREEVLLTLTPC
Summary of the method: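 Lipase activity measured as rate of oleic acid release from triolein. Substrate: sonicated triolein, phosphatidylcholine and taurocholic acid in 0.1 M TES buffer pH 7.0 with 0.1 M NaCl. Incubated with pancreatic lipase (10 units) and sample for 30 min at 37 °C. Free fatty acids extracted, converted to copper salts, reacted with bathocuproine, absorbance read at 480 nm. Means ± SEM of three experiments.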

Row | SMILES | Activity | inhibition [%]
1 | C[C@@H]1O[C@@H](O[C@H]2[C@H](O)[C@@H](O)[C@H](OC[C@H]3O[C@@H](OC(=O)[C@]45CCC(C)(C)C[C@H]4C4=CC[C@@H]6[C@@]7(C)CC[C@H](O[C@@H]8OC[C@H](O)[C@H](O)[C@H]8O)C(C)(C)[C@@H]7CC[C@@]6(C)[C@]4(C)CC5)[C@H](O)[C@@H](O)[C@@H]3O)O[C@@H]2CO)[C@H](O)[C@H](O)[C@H]1O | inactive | –
2 | C=C1CC[C@]2(C(=O)O[C@@H]3O[C@H](CO[C@@H]4O[C@H](COC(C)=O)[C@@H](O[C@@H]5O[C@@H](C)[C@H](O)[C@@H](O)[C@H]5O)[C@H](O)[C@H]4O)[C@@H](O)[C@H](O)[C@H]3O)CC[C@]3(C)C(=CC[C@H]4[C@H]3CC[C@H]3C(C)(C)[C@@H](O[C@@H]5OC[C@H](O)[C@H](O)[C@H]5O)CC[C@]43C)[C@@H]2C1 | – | -46.7
3 | C=C1CC[C@]2(C(=O)O[C@@H]3O[C@H](CO[C@@H]4O[C@H](COC(C)=O)[C@@H](O[C@@H]5O[C@@H](C)[C@H](O)[C@@H](O)[C@H]5O)[C@H](O)[C@H]4O)[C@@H](O)[C@H](O)[C@H]3O)CC[C@]3(C)C(=CC[C@H]4[C@H]3CC[C@H]3C(C)(C)[C@@H](O[C@@H]5OC[C@H](O)[C@H](O)[C@H]5O[C@@H]5O[C@@H](C)[C@H](O)[C@@H](O)[C@H]5O)CC[C@]43C)[C@@H]2C1 | – | -80.5
4 | C=C(C)[C@@H]1CC[C@]2(C(=O)O[C@@H]3O[C@H](CO[C@@H]4O[C@H](CO)[C@@H](O[C@@H]5O[C@@H](C)[C@H](O)[C@@H](O)[C@H]5O)[C@H](O)[C@H]4O)[C@@H](O)[C@H](O)[C@H]3O)CC[C@]3(C)[C@H](CC[C@@H]4[C@@](C)(CCC(=O)O)[C@H](C(=C)C)CC[C@]43C)[C@@H]12 | – | 44.6
5 | C=C1CC[C@]2(C(=O)O[C@@H]3O[C@H](CO[C@@H]4O[C@H](COC(C)=O)[C@@H](O[C@@H]5O[C@@H](C)[C@H](O)[C@@H](O)[C@H]5O)[C@H](O)[C@H]4O)[C@@H](O)[C@H](O)[C@H]3O)CC[C@]3(C)C(=CC[C@H]4[C@H]3CC[C@H]3C(C)(C)[C@@H](O[C@@H]5OC[C@H](O)[C@H](O)[C@H]5O[C@@H]5O[C@H](CO)[C@@H](O)[C@H](O)[C@H]5O)CC[C@]43C)[C@@H]2C1 | inactive | –
6 | C=C1CC[C@]2(C(=O)O[C@@H]3O[C@H](CO[C@@H]4O[C@H](CO)[C@@H](O[C@@H]5O[C@@H](C)[C@H](O)[C@@H](O)[C@H]5O)[C@H](O)[C@H]4O)[C@@H](O)[C@H](O)[C@H]3O)CC[C@]3(C)C(=CC[C@H]4[C@H]3CC[C@H]3C(C)(C)[C@@H](O[C@@H]5OC[C@H](O)[C@H](O)[C@H]5O[C@@H]5O[C@@H](C)[C@H](O)[C@@H](O)[C@H]5O)CC[C@]43C)[C@@H]2C1 | inactive | –
7 | CC(=O)OC[C@H]1O[C@@H](OC[C@H]2O[C@@H](OC(=O)[C@]34CCC(C)(C)C[C@H]3C3=CC[C@H]5[C@@H](CC[C@H]6C(C)(C)[C@@H](O[C@@H]7OC[C@H](O)[C@H](O)[C@H]7O[C@@H]7O[C@@H](C)[C@H](O)[C@@H](O)[C@H]7O)CC[C@]56C)[C@]3(C)CC4)[C@H](O)[C@@H](O)[C@@H]2O)[C@H](O)[C@@H](O)[C@@H]1O[C@@H]1O[C@@H](C)[C@H](O)[C@@H](O)[C@H]1O | inactive | –
8 | C=C1CC[C@]2(C(=O)O[C@@H]3O[C@H](CO[C@@H]4O[C@H](CO)[C@@H](O[C@@H]5O[C@@H](C)[C@H](O)[C@@H](O)[C@H]5O)[C@H](O)[C@H]4O)[C@@H](O)[C@H](O)[C@H]3O)CC[C@]3(C)C(=CC[C@H]4[C@H]3CC[C@H]3C(C)(C)[C@@H](O[C@@H]5OC[C@H](O)[C@H](O)[C@H]5O)CC[C@]43C)[C@@H]2C1 | – | 46.5
9 | C[C@@H]1O[C@@H](O[C@H]2[C@H](O[C@H]3CC[C@]4(C)[C@H]5CC=C6[C@@H]7CC(C)(C)CC[C@]7(C(=O)O[C@@H]7O[C@H](CO[C@@H]8O[C@H](CO)[C@@H](O[C@@H]9O[C@@H](C)[C@H](O)[C@@H](O)[C@H]9O)[C@H](O)[C@H]8O)[C@@H](O)[C@H](O)[C@H]7O)[C@H](O)C[C@@]6(C)[C@@H]5CC[C@H]4C3(C)C)OC[C@H](O)[C@@H]2O)[C@H](O)[C@H](O)[C@H]1O | – | 38.3
10 | C=C(C)[C@@H]1CC[C@]2(C(=O)O[C@@H]3O[C@H](CO[C@@H]4O[C@H](CO)[C@@H](O[C@@H]5O[C@@H](C)[C@H](O)[C@@H](O)[C@H]5O)[C@H](O)[C@H]4O)[C@@H](O)[C@H](O)[C@H]3O)CC[C@]3(C)[C@H](C[C@H]4OC(=O)C[C@@H](O)[C@]5(C)[C@@H]4[C@@]3(C)CC[C@H]5C(=C)C)[C@@H]12 | – | 56.1
11 | C=C1CC[C@]2(C(=O)O[C@@H]3O[C@H](CO[C@@H]4O[C@H](CO)[C@@H](O[C@@H]5O[C@@H](C)[C@H](O)[C@@H](O)[C@H]5O)[C@H](O)[C@H]4O)[C@@H](O)[C@H](O)[C@H]3O)CC[C@]3(C)C(=CC[C@H]4[C@H]3CC[C@H]3C(C)(C)[C@@H](O[C@@H]5OC[C@H](O)[C@H](O)[C@H]5O[C@@H]5O[C@H](CO)[C@@H](O)[C@H](O)[C@H]5O)CC[C@]43C)[C@@H]2C1 | inactive | –
12 | C[C@@H]1O[C@@H](O[C@H]2[C@H](O[C@H]3CC[C@]4(C)[C@H]5CC=C6[C@@H]7CC(C)(C)CC[C@]7(C(=O)O[C@@H]7O[C@H](CO[C@@H]8O[C@H](CO)[C@@H](O[C@@H]9O[C@@H](C)[C@H](O)[C@@H](O)[C@H]9O)[C@H](O)[C@H]8O)[C@@H](O)[C@H](O)[C@H]7O)CC[C@@]6(C)[C@]5(C)CC[C@H]4C3(C)C)OC[C@H](O)[C@@H]2O)[C@H](O)[C@H](O)[C@H]1O | inactive | –
13 | CC(=O)OC[C@H]1O[C@@H](OC[C@H]2O[C@@H](OC(=O)[C@]34CCC(C)(C)C[C@H]3C3=CC[C@H]5[C@@H](CC[C@H]6C(C)(C)[C@@H](O[C@@H]7OC[C@H](O)[C@H](O)[C@H]7O[C@@H]7O[C@H](CO)[C@@H](O)[C@H](O)[C@H]7O)CC[C@]56C)[C@]3(C)CC4)[C@H](O)[C@@H](O)[C@@H]2O)[C@H](O)[C@@H](O)[C@@H]1O[C@@H]1O[C@@H](C)[C@H](O)[C@@H](O)[C@H]1O | inactive | –
14 | C[C@@H]1O[C@@H](O[C@H]2[C@H](O[C@H]3CC[C@]4(C)[C@H]5CC=C6[C@@H]7C[C@](C)(C(=O)O)CC[C@]7(C(=O)O)CC[C@@]6(C)[C@@H]5CC[C@H]4C3(C)C)OC[C@H](O)[C@@H]2O)[C@H](O)[C@H](O)[C@H]1O | – | 44.9
15 | C[C@@H]1O[C@@H](O[C@H]2[C@H](O[C@H]3CC[C@]4(C)[C@H]5CC=C6[C@@H]7C[C@](C)(CO)CC[C@]7(C(=O)O)CC[C@@]6(C)[C@@H]5CC[C@H]4C3(C)C)OC[C@H](O)[C@@H]2O)[C@H](O)[C@H](O)[C@H]1O | – | 33
